According to ChEMBL document CHEMBL3596186, “Synthesis and biological evaluation of diarylthiazole derivatives as antimitotic and antivascular agents with potent antitumor activity” (Bioorg Med Chem, 2015):

Tests used:
HepG2 [1] = assay: Cell cycle arrest in human HepG2 cells assessed as accumulation at G2/M phase at 1 uM after 24 hrs by flow cytometry (reference value: 11.29%); format: functional
HepG2 [2] = assay: Induction of apoptosis in human HepG2 cells assessed as necrotic cells at 0.2 uM after 24 hrs by annexin V/propidium iodide staining-based flow cytometry (reference value: 1.59%); format: functional
HepG2 [3] = assay: Induction of apoptosis in human HepG2 cells assessed as necrotic cells at 0.5 uM after 24 hrs by annexin V/propidium iodide staining-based flow cytometry (reference value: 1.59%); format: functional
HepG2 [4] = assay: Induction of apoptosis in human HepG2 cells assessed as necrotic cells at 1 uM after 24 hrs by annexin V/propidium iodide staining-based flow cytometry (reference value: 1.59%); format: functional
HepG2 [5] = assay: Induction of apoptosis in human HepG2 cells assessed as early apoptotic cells at 0.2 uM after 48 hrs by annexin V/propidium iodide staining-based flow cytometry (reference value: 0.87%); format: functional
HepG2 [6] = assay: Induction of apoptosis in human HepG2 cells assessed as early apoptotic cells at 0.5 uM after 48 hrs by annexin V/propidium iodide staining-based flow cytometry (reference value: 0.87%); format: functional
HepG2 [7] = assay: Induction of apoptosis in human HepG2 cells assessed as late apoptotic cells at 0.5 uM after 48 hrs by annexin V/propidium iodide staining-based flow cytometry (reference value: 3.74%); format: functional
HepG2 [8] = assay: Induction of apoptosis in human HepG2 cells assessed as necrotic cells at 0.5 uM after 48 hrs by annexin V/propidium iodide staining-based flow cytometry (reference value: 1.59%); format: functional
HepG2 [9] = assay: Induction of apoptosis in human HepG2 cells assessed as necrotic cells at 1 uM after 48 hrs by annexin V/propidium iodide staining-based flow cytometry (reference value: 1.59%); format: functional
HCT-116 [10] = assay: Antitumor activity against human HCT116 cells xenografted in Balb/c athymic nude mouse assessed as tumor growth inhibition at 20 mg/kg, ip administered daily after 42 days; format: functional; conditions: HCT-116, ip, 1008 h, read-out: TGI
In short: (§1)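 Female Balb/C athymic nude mice, 5-6 weeks old, implanted s.c. in the right flank with HCT116 cells in 100 µL HBSS. Tumor volume (π/6 × L × W²) and body weight measured every 2 days. Inhibition = (1 − treated/control tumor weight) × 100%.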

HCT-116 [11] = assay: Antitumor activity against human HCT116 cells xenografted in Balb/c athymic nude mouse assessed as tumor growth inhibition at 50 mg/kg, ip administered daily after 42 days; format: functional; conditions: HCT-116, ip, 1008 h, read-out: TGI; in short: as §1
Mus musculus = assay: Toxicity in Balb/c athymic nude mouse xenografted with human SKOV3 cells assessed as change in feeding and animal behavior at 20 to 50 mg/kg, ip administered daily; format: organism-based, SK-OV-3; conditions: in vivo
HCT-116 [12] = assay: Antiproliferative activity against human HCT116 cells after 48 hrs by MTT assay; format: functional, cell-based; conditions: HCT-116, 48 h
In short: (§2)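 HCT116, HepG2, SMMC-7721, SK-OV-3 and A2780s grown in DMEM; A549 and MCF-7 in RPMI-1640; all with 10% FBS and penicillin/streptomycin at 37 °C, 5% CO2. Log-phase cells at 40,000-50,000 cells/mL treated with graded concentrations for 48 h. MTT 3 h, DMSO solubilization, A570. IC50 from percent growth versus untreated control; mean ± SEM of ≥3 independent dose-response experiments.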

SK-OV-3 = assay: Antiproliferative activity against human SKOV3 cells after 48 hrs by MTT assay; format: functional, cell-based; conditions: SK-OV-3, 48 h; in short: as §2
A549 = assay: Antiproliferative activity against human taxol-resistant A549 cells after 48 hrs by MTT assay; format: functional, cell-based; conditions: A549, 48 h
In short: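 MCF-7/ADR (doxorubicin-resistant) and A549/T (taxol-resistant) cells in RPMI-1640 with 10% FBS and penicillin/streptomycin. Log-phase cells at 40,000-50,000 cells/mL exposed to graded concentrations for 48 h. MTT 3 h, DMSO solubilization, absorbance 570 nm. IC50 from percent growth versus untreated control; mean ± SEM of ≥3 independent experiments.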

MCF7 [13] = assay: Antiproliferative activity against human MCF7 cells after 48 hrs by MTT assay; format: functional, cell-based; conditions: MCF7, 48 h; in short: as §2
MCF7 [14] = assay: Resistance ratio, ratio of IC50 for human doxorubicin-resistant MCF7 cells to IC50 for human MCF7 cells; format: functional
In short: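 MTT assay: log-phase cells at 40,000-50,000 cells/mL in RPMI-1640 with 10% FBS, exposed to graded concentrations for 48 h, then MTT 3 h, DMSO solubilization, absorbance at 570 nm. IC50 from growth versus untreated control, at least three independent experiments. Ratio = resistant-line IC50 / parental-line IC50.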

NCI-H1975 = assay: Resistance ratio, ratio of IC50 for human gefitinib-resistant NCI-H1975 cells to IC50 for human HCC827 cells; format: functional
HCT-116 [15] = assay: Induction of apoptosis in human HCT116 cells assessed as early apoptotic cells at 0.2 uM after 24 hrs by annexin V/propidium iodide staining-based flow cytometry (reference value: 2.83%); format: functional
In short: (§3)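 HCT116 cells treated with compound or DMSO for 24 or 48 h, trypsinized, washed twice in PBS and dual-stained with annexin-V and PI. Analysed by flow cytometry: early apoptotic cells scored as annexin-V+/PI−, late apoptotic cells as annexin-V+/PI+.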

HCT-116 [16] = assay: Induction of apoptosis in human HCT116 cells assessed as late apoptotic cells at 0.2 uM after 24 hrs by annexin V/propidium iodide staining-based flow cytometry (reference value: 1.71%); format: functional; in short: as §3
HCT-116 [17] = assay: Induction of apoptosis in human HCT116 cells assessed as early apoptotic cells at 0.5 uM after 24 hrs by annexin V/propidium iodide staining-based flow cytometry (reference value: 2.83%); format: functional; in short: as §3
HCT-116 [18] = assay: Induction of apoptosis in human HCT116 cells assessed as late apoptotic cells at 0.2 uM after 48 hrs by annexin V/propidium iodide staining-based flow cytometry (reference value: 1.71%); format: functional; in short: as §3
HCT-116 [19] = assay: Induction of apoptosis in human HCT116 cells assessed as viable cells at 0.2 uM after 48 hrs by annexin V/propidium iodide staining-based flow cytometry (reference value: 92%); format: functional; conditions: HCT-116, 48 h, read-out: Activity
HCT-116 [20] = assay: Induction of apoptosis in human HCT116 cells assessed as early apoptotic cells at 0.5 uM after 48 hrs by annexin V/propidium iodide staining-based flow cytometry (reference value: 2.83%); format: functional; in short: as §3
HCT-116 [21] = assay: Induction of apoptosis in human HCT116 cells assessed as necrotic cells at 1 uM after 48 hrs by annexin V/propidium iodide staining-based flow cytometry (reference value: 3.49%); format: functional
HCT-116 [22] = assay: Induction of apoptosis in human HCT116 cells assessed as viable cells at 1 uM after 48 hrs by annexin V/propidium iodide staining-based flow cytometry (reference value: 92%); format: functional; conditions: HCT-116, 48 h, read-out: Activity
HepG2 [23] = assay: Cell cycle arrest in human HepG2 cells assessed as accumulation at G1 phase at 0.2 uM after 24 hrs by flow cytometry (reference value: 62.74%); format: functional

With CCOc1ccc(-c2nc(N)sc2-c2cc(OC)c(OC)c(OC)c2)cc1 the Activity (HepG2 [1]) was 83.67%, the Activity (HepG2 [2]) was 0.95% and the Activity (HepG2 [3]) was 0.81%. It also gave an Activity (HepG2 [4]) of 0.79%, an Activity (HepG2 [5]) of 66.6% and an Activity (HepG2 [6]) of 65.3%. For the same compound, the Activity (HepG2 [7]) was 4.38%, the Activity (HepG2 [8]) was 0.7% and the Activity (HepG2 [9]) was 0.4%. The inhibition in vivo at 20 mg/kg (HCT-116 [10]) was 49.5%, the inhibition in vivo at 50 mg/kg (HCT-116 [11]) was 55.1% and the Activity (Mus musculus) was “Non-toxic”. The IC50 (HCT-116 [12]) was 0.0084 µM, the IC50 (SK-OV-3) was 0.0142 µM and the IC50 (A549) was 0.043 µM. The IC50 (MCF7 [13]) was 0.1 µM, the “Ratio IC50” value (MCF7 [14]) was 1.9 and the “Ratio IC50” value (NCI-H1975) was 2.24. For the same compound, the Activity (HCT-116 [15]) was 7.8%, the Activity (HCT-116 [16]) was 8.08% and the Activity (HCT-116 [17]) was 11.2%. The Activity (HCT-116 [18]) was 23.4%, the viability at 0.2 µM (HCT-116 [19]) was 31.1% and the Activity (HCT-116 [20]) was 40.3%. For the same compound, the Activity (HCT-116 [21]) was 4.06%, the viability at 1 µM (HCT-116 [22]) was 20.2% and the Activity (HepG2 [23]) was 50.57%.
